Reference: ChEMBL document CHEMBL4321820, “Identification and Optimization of Mechanism-Based Fluoroallylamine Inhibitors of Lysyl Oxidase-like 2/3” (J Med Chem, 2019)
Calls of active or inactive are those of the source. No cut-off for these calls is given here.

Columns and labels:
[1] = Time during which plasma concentration exceed invitro IC50 for recombinant human LOXL2 in BALB/c mouse administered with (Z)-Ethyl1-(4-Amino-2-fluorobut-2-en-1-yl)-3-(3-(N,N-dimethylsulfamoyl)phenyl)-2-methyl-1H-indole-5-carboxylate Hydrochloride at 20 mg/kg, po administered via gavage by HPLC-MS/MS analysis; format: ADME, organism-based; details: in vivo
[2] = tested on: Mus musculus; assay: Antifibrotic activity in CCl4-induced BALB/c mouse model of liver fibrosis assessed as liver fibrosis area at 50 mg/kg, po administered for 6 weeks by picro-sirius red staining based microscopy; format: functional, organism-based
Procedure, shortened: (§1)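 Female BALB/c mice given CCl4 i.p. (1 mL/kg of 25% CCl4 in olive oil) twice weekly for 6 weeks; sacrificed 48 h after last dose. Test articles oral, once daily: prophylactic weeks 1-6 or therapeutic weeks 4-6; imatinib control 50 mg/kg daily weeks 1-6. One formalin-fixed liver lobe stained for Picro Sirius Red and α-SMA; fibrotic area as % of total liver area; mean ± SEM, one-way ANOVA with Dunnett's test.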

[3] = tested on: Mus musculus; assay: Effect on plasma ALT level in CCl4-induced BALB/c mouse model of liver fibrosis at 50 mg/kg, po administered for 6 weeks; format: ADME, organism-based; details: in vivo, 1008 h
Procedure, shortened: (§2)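 CCl4 liver fibrosis in female BALB/c mice: CCl4 i.p. (1 mL/kg 25% in olive oil) twice weekly for 6 weeks, sacrifice 48 h after final injection. Oral once-daily dosing weeks 1-6 or weeks 4-6; imatinib 50 mg/kg daily weeks 1-6. ALT and AST measured in plasma.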

[4] = tested on: Mus musculus; assay: Effect on plasma AST level in CCl4-induced BALB/c mouse model of liver fibrosis at 50 mg/kg, po administered for 6 weeks; format: ADME, organism-based; details: in vivo, 1008 h; procedure, shortened: as §2
[5] = tested on: Mus musculus; assay: Antifibrotic activity in bleomycin-induced C57BL/6 mouse model of lung fibrosis assessed as reduction in Ashcroft score at 50 mg/kg, ip administered on day 7 to 27 and measured on day 28 by H and E staining based microscopy; format: functional; details: C57BL/6, ip
Procedure, shortened: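 Female C57BL/6 mice, 6-8 weeks old, under isoflurane received intranasal bleomycin sulphate 0.05 U/mouse in PBS; controls got PBS. Once-daily i.p. treatment days 7-27, n=12/group; imatinib 50 mg/kg i.p. as comparator. Sacrifice at day 28; lung fibrosis scored by Ashcroft score.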

[6] = tested on: Mus musculus; assay: Antifibrotic activity in CCl4-induced BALB/c mouse model of liver fibrosis assessed as reduction in liver fibrosis area at 50 mg/kg, po administered for 6 weeks by alpha-SMA staining based microscopy; format: functional, organism-based; procedure, shortened: as §1

T>IC50 [1] [h] | Compound | inhibition [2] | Activity [3] | Activity [4] | inhibition in vivo at 50 mg/kg [5] [%] | inhibition [6]
> 6 | Cc1c(-c2cccc(S(=O)(=O)N(C)C)c2)c2cc(C(=O)O)ccc2n1C/C(F)=C/CN | – | – | – | – | –
– | Cc1ccc(NC(=O)c2ccc(CN3CCN(C)CC3)cc2)cc1Nc1nccc(-c2cccnc2)n1 [IMATINIB] | inactive | Non-Toxic | Non-Toxic | 50 to 70 | Active
